Laboratory results taken from ChEMBL document CHEMBL1129041, “Design of orally active dual inhibitors of neutral endopeptidase and angiotensin-converting enzyme with long duration of action” (J Med Chem, 1996).

Columns and labels:
[1] = target: T1, Neprilysin (Mus musculus) (UniProt Q61391); assay: In vivo percent inhibition activity against kidney Neutral endopeptidase 2 hr after oral administration of a dose of 2.6 x 10e-5 mol/kg; assay type: functional, organism-based
T1 sequence (whole entry): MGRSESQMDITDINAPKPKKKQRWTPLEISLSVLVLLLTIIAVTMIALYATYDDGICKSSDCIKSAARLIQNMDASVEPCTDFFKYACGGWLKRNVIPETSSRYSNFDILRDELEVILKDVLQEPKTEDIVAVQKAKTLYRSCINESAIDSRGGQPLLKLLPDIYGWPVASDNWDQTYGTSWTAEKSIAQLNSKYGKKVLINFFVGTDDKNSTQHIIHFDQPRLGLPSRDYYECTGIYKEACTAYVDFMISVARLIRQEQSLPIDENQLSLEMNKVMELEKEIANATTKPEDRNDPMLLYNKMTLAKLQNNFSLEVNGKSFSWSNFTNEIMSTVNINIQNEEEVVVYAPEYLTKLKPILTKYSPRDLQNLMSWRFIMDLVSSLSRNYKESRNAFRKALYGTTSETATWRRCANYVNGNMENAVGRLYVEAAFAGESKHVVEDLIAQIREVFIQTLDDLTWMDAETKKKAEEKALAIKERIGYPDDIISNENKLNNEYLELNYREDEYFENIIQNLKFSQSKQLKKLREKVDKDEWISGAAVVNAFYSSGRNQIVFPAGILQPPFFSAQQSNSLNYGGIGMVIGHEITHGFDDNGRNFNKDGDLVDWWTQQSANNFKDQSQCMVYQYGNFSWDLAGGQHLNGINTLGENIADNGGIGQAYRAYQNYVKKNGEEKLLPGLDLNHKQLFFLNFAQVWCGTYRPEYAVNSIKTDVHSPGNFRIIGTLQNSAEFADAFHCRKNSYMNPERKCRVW
Procedure, shortened: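 Mice given a single oral dose in 10% ethanol/10% cremophor/80% water; kidneys taken 2 h later and homogenized at 4 °C in 50 mM Tris-HCl pH 7.4. Membrane fraction (100000g) preincubated 5 min at 25 °C with bestatin and captopril, then incubated 10 min with [3H]-D-Ala2-Leu-enkephalin (2 × 10^-8 M). [3H]Tyr-D-Ala-Gly counted; blanks contained 10^-5 M retrothiorphan.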

Neprilysin = target: T2, Neprilysin (Oryctolagus cuniculus, UniProt P08049); assay: In vitro inhibition of neutral endopeptidase
T2 sequence (P08049 whole entry): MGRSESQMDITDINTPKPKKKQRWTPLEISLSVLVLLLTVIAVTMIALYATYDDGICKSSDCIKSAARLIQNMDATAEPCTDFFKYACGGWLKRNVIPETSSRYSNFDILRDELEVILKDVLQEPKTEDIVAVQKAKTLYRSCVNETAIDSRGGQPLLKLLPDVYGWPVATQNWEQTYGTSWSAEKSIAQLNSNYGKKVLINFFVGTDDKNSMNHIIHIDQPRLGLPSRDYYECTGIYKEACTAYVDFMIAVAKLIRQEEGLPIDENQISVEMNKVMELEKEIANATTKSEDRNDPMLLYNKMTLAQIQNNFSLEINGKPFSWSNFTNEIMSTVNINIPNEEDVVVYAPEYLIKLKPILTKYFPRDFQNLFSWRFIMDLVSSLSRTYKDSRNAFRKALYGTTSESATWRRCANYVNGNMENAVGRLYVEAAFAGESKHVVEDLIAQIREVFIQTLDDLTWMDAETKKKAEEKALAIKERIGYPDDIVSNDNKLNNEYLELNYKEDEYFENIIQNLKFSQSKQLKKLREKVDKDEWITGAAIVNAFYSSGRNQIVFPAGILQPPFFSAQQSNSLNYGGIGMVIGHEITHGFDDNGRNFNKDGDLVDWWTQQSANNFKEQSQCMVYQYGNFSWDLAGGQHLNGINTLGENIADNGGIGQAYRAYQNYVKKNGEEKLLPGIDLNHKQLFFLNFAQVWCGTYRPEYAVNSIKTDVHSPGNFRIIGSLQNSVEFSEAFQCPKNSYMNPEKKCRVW
Procedure, shortened: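 NEP purified from rabbit kidney, 1 pmol/100 µL final, preincubated 15 min at 25 °C with increasing inhibitor concentrations in 50 mM Tris-HCl pH 7.4. Substrate [3H]-D-Ala2-Leu-enkephalin at 20 nM final, 30 min; stopped with 0.5 M HCl. [3H]Tyr-D-Ala-Gly separated on polystyrene beads and counted by scintillation. IC50 is the mean ± SEM of three independent experiments run in triplicate.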

Structure (SMILES)	inhibition [1]	IC50 (Neprilysin)
O=C(NCC(=O)N1[C@@H](c2ccccc2)CC[C@H]1C(=O)O)[C@@H](S)Cc1ccccc1	75%	1.6 nM
Cc1ccccc1[C@H]1CC[C@@H](C(=O)O)N1C(=O)CNC(=O)[C@@H](S)Cc1ccccc1	37%	5.3 nM
Cc1ccc([C@H]2CC[C@@H](C(=O)O)N2C(=O)CNC(=O)[C@@H](S)Cc2ccc(O)cc2)cc1	3%	5.5 nM
O=C(NCC(=O)N1[C@@H](c2ccccc2O)CC[C@H]1C(=O)O)[C@@H](S)Cc1ccc(O)cc1	69%	3.5 nM
O=C(NCC(=O)N1[C@@H](c2cccc(O)c2)CC[C@H]1C(=O)O)[C@@H](S)Cc1ccc(O)cc1	72%	1.6 nM
Cc1ccccc1C1CC[C@@H](C(=O)O)N1C(=O)CNC(=O)[C@@H](S)Cc1ccc(O)cc1 (single isomer, unassigned)		2.7 nM
Cc1ccc([C@H]2CC[C@@H](C(=O)O)N2C(=O)CNC(=O)[C@@H](S)Cc2ccccc2)cc1	34%	12.5 nM
